# Residues, ends and D or L forms follow the SMILES beside them.
# Tests used:
# Dipeptidyl peptidase 4 [1] = target: T1, Dipeptidyl peptidase 4 (Homo sapiens, UniProt P27487); experiment: Inhibition of DPP-4 (unknown origin) assessed as half-life of endomorphin-1 after 30 min by RP-HPLC analysis (reference value: […] +/- 0.52 min)
# Target sequence in this assay (P27487 whole entry, looked up): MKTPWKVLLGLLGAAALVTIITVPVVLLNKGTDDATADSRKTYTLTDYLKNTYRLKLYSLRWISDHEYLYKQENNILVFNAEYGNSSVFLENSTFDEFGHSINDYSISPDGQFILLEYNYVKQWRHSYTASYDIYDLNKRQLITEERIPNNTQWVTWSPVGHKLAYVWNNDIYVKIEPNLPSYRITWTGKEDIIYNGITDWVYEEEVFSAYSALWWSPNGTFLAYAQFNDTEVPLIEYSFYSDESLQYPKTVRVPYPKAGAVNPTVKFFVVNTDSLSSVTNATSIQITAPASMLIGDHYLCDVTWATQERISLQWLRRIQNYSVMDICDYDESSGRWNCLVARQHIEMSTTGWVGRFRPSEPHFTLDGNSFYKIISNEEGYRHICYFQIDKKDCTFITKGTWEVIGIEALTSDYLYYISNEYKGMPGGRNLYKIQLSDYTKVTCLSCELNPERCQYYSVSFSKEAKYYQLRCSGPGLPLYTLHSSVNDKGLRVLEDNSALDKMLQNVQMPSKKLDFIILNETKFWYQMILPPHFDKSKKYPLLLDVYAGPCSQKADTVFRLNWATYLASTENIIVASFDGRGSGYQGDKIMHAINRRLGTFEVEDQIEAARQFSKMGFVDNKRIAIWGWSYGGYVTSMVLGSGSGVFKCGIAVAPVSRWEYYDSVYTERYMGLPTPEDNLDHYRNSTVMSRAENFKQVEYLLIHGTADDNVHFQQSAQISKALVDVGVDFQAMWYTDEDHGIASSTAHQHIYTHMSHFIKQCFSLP
# Dipeptidyl peptidase 4 [2] = target: T1, Dipeptidyl peptidase 4; experiment: Inhibition of DPP-4 (unknown origin) assessed as half-life of endomorphin-2 after 30 min by RP-HPLC analysis (reference value: […] +/- 0.64 min)
# Target sequence in this assay (P27487 whole entry, looked up): as above
# Aminopeptidase N [3] = target: T2, Aminopeptidase N (Homo sapiens, UniProt P15144); experiment: Inhibition of APM (unknown origin) assessed as inhibition of endomorphin-2 degradation after 30 min
# T2 sequence (P15144 whole entry): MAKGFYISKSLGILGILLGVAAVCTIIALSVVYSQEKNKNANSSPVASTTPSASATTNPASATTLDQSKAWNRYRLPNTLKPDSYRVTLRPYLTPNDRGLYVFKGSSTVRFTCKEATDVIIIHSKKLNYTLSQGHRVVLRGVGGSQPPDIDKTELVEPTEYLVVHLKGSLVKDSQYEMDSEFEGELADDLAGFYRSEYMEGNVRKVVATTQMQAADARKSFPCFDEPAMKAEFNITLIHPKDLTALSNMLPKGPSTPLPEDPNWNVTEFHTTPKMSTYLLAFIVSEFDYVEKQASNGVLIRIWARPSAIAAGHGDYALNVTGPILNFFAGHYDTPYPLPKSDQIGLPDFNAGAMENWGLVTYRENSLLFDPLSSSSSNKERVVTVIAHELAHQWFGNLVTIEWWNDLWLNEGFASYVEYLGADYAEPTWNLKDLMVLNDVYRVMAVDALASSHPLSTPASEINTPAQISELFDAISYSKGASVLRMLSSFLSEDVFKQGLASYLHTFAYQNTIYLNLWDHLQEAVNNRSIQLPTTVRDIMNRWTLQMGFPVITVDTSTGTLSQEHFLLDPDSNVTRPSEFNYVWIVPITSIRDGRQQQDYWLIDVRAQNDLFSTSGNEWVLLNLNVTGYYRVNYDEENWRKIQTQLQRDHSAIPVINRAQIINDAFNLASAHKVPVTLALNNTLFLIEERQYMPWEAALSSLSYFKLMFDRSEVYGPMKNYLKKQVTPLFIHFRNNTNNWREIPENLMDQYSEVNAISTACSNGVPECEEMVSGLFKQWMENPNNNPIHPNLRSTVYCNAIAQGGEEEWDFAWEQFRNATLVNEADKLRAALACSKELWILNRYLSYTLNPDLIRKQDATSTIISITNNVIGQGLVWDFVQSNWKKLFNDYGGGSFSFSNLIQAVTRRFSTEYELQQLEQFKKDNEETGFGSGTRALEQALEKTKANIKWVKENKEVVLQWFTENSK
# Aminopeptidase N [4] = target: T2, Aminopeptidase N; experiment: Inhibition of APM (unknown origin) assessed as inhibition of endomorphin-1 degradation after 30 min
# Aminopeptidase N [5] = target: T2, Aminopeptidase N
# Aminopeptidase N [6] = target: T2, Aminopeptidase N; remark: listed apart in the source
# Dipeptidyl peptidase 4 [7] = target: T1, Dipeptidyl peptidase 4; experiment: Inhibition of DPP-4 (unknown origin) assessed as inhibition of endomorphin-1 degradation after 30 min
# How it was run: (§1)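 Purified commercial DPP IV (0.002 mg protein/ml) incubated with endomorphin and inhibitor, each from 1 mM solutions in 50 mM Tris–HCl pH 7.4, at 37°C for 0, 7.5, 15, 22.5 and 30 min. Stopped on ice with 1 M HCl, centrifuged. Rate constant k from linear regression of ln(A/A0) of peptide peak area versus time; t1/2 = ln2/k. Three independent experiments in duplicate.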
# Dipeptidyl peptidase 4 [8] = target: T1, Dipeptidyl peptidase 4; experiment: Inhibition of DPP-4 (unknown origin) assessed as inhibition of endomorphin-2 degradation after 30 min; how it was run: as §1
SMILES,T1/2 (Dipeptidyl peptidase 4 [1]) [min],T1/2 (Dipeptidyl peptidase 4 [2]) [min],Ki (Aminopeptidase N [3]) [µM],Ki (Aminopeptidase N [4]) [µM],T1/2 (Aminopeptidase N [5]) [min],T1/2 (Aminopeptidase N [6]) [min],Ki (Dipeptidyl peptidase 4 [7]) [µM],inhibition (Dipeptidyl peptidase 4 [7]) [%],Ki (Dipeptidyl peptidase 4 [8]) [µM],inhibition (Dipeptidyl peptidase 4 [8]) [%]
C[C@H](NC(=O)[C@@H]1CCCN1C(=O)[C@@H](N)Cc1ccc(O)cc1)C(=O)O (H-Tyr-Pro-Ala-OH),27.5,27.4,,,,,,,,
CCCCC[C@H](CC(=O)NO)C(=O)N[C@H](C(=O)N1CCC[C@H]1CO)C(C)C [ACTINONIN],,,300,390,46.3,36.8,,,,
CC[C@H](C)[C@H](N)C(=O)N1CCC[C@H]1C(=O)N[C@H](C(=O)O)[C@@H](C)CC,530,383,,,,,,,,
C[C@H](NC(=O)[C@@H]1CCCN1C(=O)[C@@H](N)Cc1ccc(O)cc1)C(N)=O (H-Tyr-Pro-Ala-NH2),22.9,19.8,,,,,420,26.7,170,44.8
